The record followed here is ChEMBL document CHEMBL3272188, “Inhibitors of Bacillus subtilis DNA polymerase III. 6-(arylalkylamino)uracils and 6-anilinouracils” (J Med Chem, 1977).

pKi: −log10 of the molar value. Where only a bound is given, the exact number is not on record here.

A short description of test [1]: Inhibition of wild-type Bacillus subtilis DNA polymerase 3-mediated dGTP truncated DNA synthesis assessed as inhibition of incorporation of [3H]TMP. A digest of the protocol: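 Pol III truncated DNA synthesis run with dGTP omitted from the reaction. The reported Ki is the inhibitor concentration giving 50% inhibition of enzyme activity.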
Test [2] is described as follows: Inhibition of Bacillus subtilis DNA polymerase 3/azp-12 mutant-mediated dGTP truncated DNA synthesis assessed as inhibition of incorporation of [3H]TMP.
The test system of a further test is Bacillus subtilis. Put plainly: Inhibition of wild-type Bacillus subtilis DNA polymerase 3-mediated dGTP truncated DNA synthesis assessed as inhibition of incorporation of [3H]TMP at 1 mM. A digest of the protocol:
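Single-concentration test at 1 mM inhibitor in pol III truncated DNA synthesis with dGTP omitted.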

Turning to `Oc1cc(NCCc2ccccc2)nc(O)n1`, the pKi (in general, the negative decadic logarithm of the Ki, by convention in mol/L) was 4.50 in test [1] and 4.52 in test [2].

For the compound `Cc1ccc(Nc2cc(O)nc(O)n2)cc1C`, in test [1], the pKi was 6.00.

Take `Cc1cccc(Nc2cc(O)nc(O)n2)c1`: in test [1], the pKi was 4.56.

As for `CC(=O)Nc1ccc(CNc2cc(=O)[nH]c(=O)[nH]2)cc1`, the pKi in test [1] is 2.64.

With `O=c1cc(NCC2CCCCC2)[nH]c(=O)[nH]1`, the inhibition (in general, the change of the read-out against control, counted positive when it falls) in the test on Bacillus subtilis is less than 10%.

As to `Cc1ccc(Nc2cc(O)nc(O)n2)cc1`, in test [1], the pKi was 4.69.

As to `Oc1cc(Nc2ccccc2)nc(O)n1`, the inhibition with Bacillus subtilis is less than 10%.

For `O=c1cc(NCc2ccc([N+](=O)[O-])cc2)[nH]c(=O)[nH]1`, the pKi in test [1] is 5.28.

As for `Oc1cc(NCCCc2ccccc2)nc(O)n1`, the pKi in test [1] was 2.70.

`CC(Nc1cc(=O)[nH]c(=O)[nH]1)c1ccccc1` (configuration not stated): the inhibition in the test on Bacillus subtilis is less than 10%.

Regarding `Oc1cc(NCCCCc2ccccc2)nc(O)n1`, the inhibition in the test with Bacillus subtilis was less than 10%.

For `Oc1cc(NCc2ccccc2)nc(O)n1`, the pKi is 5.64 in test [1] and 5.60 in test [2].

For the compound `Nc1ccc(CNc2cc(=O)[nH]c(=O)[nH]2)cc1`, the values for the pKi in test [1] and in test [2] were 4.77 and 3.81, respectively.

In the case of `Oc1cc(Nc2ccc3c(c2)CCC3)nc(O)n1`, in test [1], the pKi is 6.40.
